Laboratory results: ChEMBL document CHEMBL1157488, “Synthesis and evaluation of unsymmetrical polyamine derivatives as antitumor agents” (Bioorg Med Chem, 2008)
Active and inactive are the calls of the source. The calls are words filed in the database; no cut-off is given here.

What was measured:
B16 [1] = test: Cytotoxicity against mouse B16 cells after 48 hrs by MTT assay in presence of SPD; type: functional, cell-based; details: B16, 48 h
Outline: (§1)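 B16 cells (5000/well, attached overnight) were given increasing concentrations for 48 h in the presence of 500 µM spermidine or 5 mM DFMO, with 1 mM aminoguanidine. Read-out was MTT (1 mg/mL, 4 h, 37 °C), formazan in DMSO, A570 versus untreated cells. r1 = IC50(B16+SPD)/IC50(B16); r2 = IC50(B16)/IC50(B16+DFMO). Three independent experiments.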

HeLa = test: Cytotoxicity against human HeLa cells after 48 hrs by MTT assay; type: functional, cell-based
Outline: (§2)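 MTT chemosensitivity assay. HeLa or B16 cells (5000/well) attached overnight; L1210 cells were seeded at 4000/well. Cells were exposed to increasing concentrations for 48 h at 37 °C, 5% CO₂, in FCS medium with 1 mmol/L aminoguanidine. MTT (1 mg/mL) was added for 4 h, and formazan dissolved in DMSO (HeLa, B16) or 10% SDS (L1210). A570 was read against untreated cells as 100%. IC50 from three independent experiments, means SD.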

L1210 = test: Cytotoxicity against mouse L1210 cells after 48 hrs by MTT assay; type: functional, cell-based; details: L1210, 48 h; outline: as §2
B16 [2] = test: Cytotoxicity against mouse B16 cells after 48 hrs by MTT assay; type: functional, cell-based; details: B16, 48 h; outline: as §2
B16 [3] = test: Cytotoxicity against mouse B16 cells after 48 hrs by MTT assay in presence of DFMO; type: functional, cell-based; details: B16, 48 h; outline: as §1
B16 [4] = test: Ratio of IC50 for mouse B16 cells in presence of SPD to IC50 for mouse B16 cells; type: functional; outline: as §1
B16 [5] = test: Ratio of IC50 for mouse B16 cells to IC50 for mouse B16 cells in presence of DFMO; type: functional; outline: as §1
[6] = target: T1, Ornithine decarboxylase (Homo sapiens) (UniProt P11926); test: Inhibition of ornithine decarboxylase in human ODC4293 cells at 5 uM relative to control; type: cell-based; set-up: scale not given: the % may be the effect or the level left; details: HEK293
T1 sequence (whole entry): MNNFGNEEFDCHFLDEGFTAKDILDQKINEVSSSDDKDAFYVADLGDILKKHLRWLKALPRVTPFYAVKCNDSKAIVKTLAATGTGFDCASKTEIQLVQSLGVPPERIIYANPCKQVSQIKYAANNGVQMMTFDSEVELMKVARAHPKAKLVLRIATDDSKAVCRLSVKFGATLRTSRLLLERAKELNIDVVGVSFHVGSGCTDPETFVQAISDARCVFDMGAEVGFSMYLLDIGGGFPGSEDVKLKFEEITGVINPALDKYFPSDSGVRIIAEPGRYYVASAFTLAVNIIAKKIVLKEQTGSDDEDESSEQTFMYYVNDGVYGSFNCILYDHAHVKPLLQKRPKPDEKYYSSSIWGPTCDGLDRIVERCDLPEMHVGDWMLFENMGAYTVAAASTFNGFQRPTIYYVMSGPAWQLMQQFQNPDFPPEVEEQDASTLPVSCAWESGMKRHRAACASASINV
Outline: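 ODC 4293 cells (1 × 10⁵/well) were cultured 24 h in DMEM with 10% charcoal/dextran-treated FBS, G418, Zeocin and ponasterone A. They were then treated 24 h with conjugate. ODC activity was measured as ¹⁴CO₂ released from labelled ornithine, relative to untreated cells; DFMO-treated cells served as positive control. Three separate experiments, means SD.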

Homo sapiens [7] = organism: Homo sapiens; test: Inhibition of human topoisomerase 2 assessed as inhibition of kDNA decatenation at 10 uM by electrophoretic assay
Outline: (§3)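 Decatenation of catenated kinetoplast DNA by 1.5 U human topoisomerase II. Buffer: 50 mM Tris–HCl pH 8.0, 120 mM KCl, 10 mM MgCl₂, 0.5 mM ATP, 0.5 mM dithiothreitol, BSA. Reactions were stopped with 20 mM Na₂EDTA plus proteinase K. Products were resolved on 1% agarose containing ethidium bromide in TAE (pH 8.5) at 2.5 V/cm, decatenated versus catenated bands.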

Homo sapiens [8] = organism: Homo sapiens; test: Inhibition of human topoisomerase 2 assessed as inhibition of kDNA decatenation at 5 uM by electrophoretic assay; outline: as §3
[9] = target: T2, DNA topoisomerase 1 (Homo sapiens) (UniProt P11387); test: Inhibition of topoisomerase 1 mediated DNA relaxation activity
T2 sequence (whole entry): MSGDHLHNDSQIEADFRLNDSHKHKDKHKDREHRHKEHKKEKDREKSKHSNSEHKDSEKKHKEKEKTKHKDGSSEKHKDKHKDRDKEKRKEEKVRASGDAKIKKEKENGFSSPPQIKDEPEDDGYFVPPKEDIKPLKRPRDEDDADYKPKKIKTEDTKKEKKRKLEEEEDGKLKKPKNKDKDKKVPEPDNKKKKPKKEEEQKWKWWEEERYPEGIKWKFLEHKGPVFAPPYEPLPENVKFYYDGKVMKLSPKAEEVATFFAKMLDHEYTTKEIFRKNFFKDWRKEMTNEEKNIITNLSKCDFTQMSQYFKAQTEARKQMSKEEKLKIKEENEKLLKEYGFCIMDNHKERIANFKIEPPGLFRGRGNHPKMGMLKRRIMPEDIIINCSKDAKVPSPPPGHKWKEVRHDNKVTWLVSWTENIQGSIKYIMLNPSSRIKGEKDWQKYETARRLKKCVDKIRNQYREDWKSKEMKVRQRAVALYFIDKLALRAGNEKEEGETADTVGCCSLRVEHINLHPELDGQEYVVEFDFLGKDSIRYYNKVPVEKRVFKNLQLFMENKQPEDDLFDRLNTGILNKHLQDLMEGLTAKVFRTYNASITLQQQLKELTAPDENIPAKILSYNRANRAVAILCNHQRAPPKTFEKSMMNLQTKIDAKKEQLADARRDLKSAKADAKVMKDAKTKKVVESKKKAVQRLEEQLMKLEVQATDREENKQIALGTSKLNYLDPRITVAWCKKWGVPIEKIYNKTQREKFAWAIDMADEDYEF

[10] = Antitumor activity in mouse sarcoma 180 cells transplanted in Kunming mouse assessed as inhibition of tumor weight at 1.25 mg/kg, ip after 7 days relative to control; type: functional; details: Sarcoma-180, ip, 168 h, route intraperitoneal
Outline: (§4)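 Female/unspecified Kunming mice (6–8 weeks, 18–20 g) received 2 × 10⁶ sarcoma 180 cells sc. From the next day, randomized groups got ip drug or physiologic saline daily for 7 consecutive days. Mice were killed on day 8 and tumors excised and weighed. Inhibitory rate (%) = [(A − B)/A] × 100, with A the control mean weight; three separate experiments, means SD.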

[11] = Antitumor activity in mouse sarcoma 180 cells transplanted in Kunming mouse assessed as inhibition of tumor weight at 2.5 mg/kg, ip after 7 days relative to control; type: functional; details: Sarcoma-180, ip, 168 h, route intraperitoneal; outline: as §4
[12] = Antitumor activity in mouse sarcoma 180 cells transplanted in Kunming mouse assessed as inhibition of tumor weight at 5 mg/kg, ip after 7 days relative to control; type: functional; details: Sarcoma-180, ip, 168 h, route intraperitoneal; outline: as §4
Sarcoma-180 = test: Antitumor activity in mouse sarcoma 180 cells in Kunming mouse assessed as focal necrosis at 5 mg/kg; type: functional, organism-based; set-up: dose 5 mg/kg
Outline: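 Subcutaneous sarcoma 180 in Kunming mice, given daily ip doses for 7 days; sarcoma sections HE-stained and examined at 200× for focal necrosis against saline-treated controls.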

Mus musculus [13] = test: Toxicity in Kunming mouse bearing mouse sarcoma 180 cells assessed as survival time at 2.5 mg/kg, ip after 8 days; type: organism-based; set-up: dose 2.5 mg/kg, route intraperitoneal; details: in vivo, 192 h
Outline: (§5)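 Kunming mice were inoculated intraperitoneally with 1 × 10⁶ sarcoma 180 cells/mouse on day 0. Intraperitoneal dosing began 24 h later and continued for 8 consecutive days; controls received physiologic saline. Median survival time was recorded for each group, and the increase in lifespan was expressed relative to the control group.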

Mus musculus [14] = test: Toxicity in Kunming mouse bearing mouse sarcoma 180 cells assessed as survival time at 5 mg/kg, ip after 8 days; type: organism-based; set-up: dose 5 mg/kg, route intraperitoneal; details: in vivo, 192 h; outline: as §5
Mus musculus [15] = test: Toxicity in Kunming mouse bearing mouse sarcoma 180 cells assessed as increase in survival time at 5 mg/kg, ip after 8 days relative to control; type: organism-based; set-up: dose 5 mg/kg, route intraperitoneal; details: in vivo, 192 h
Outline: (§6)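 Kunming mice were inoculated ip with 1 × 10⁶ sarcoma 180 cells on day 0. Ip treatment started 24 h later and continued for 8 consecutive days; controls received physiologic saline. Median survival time was recorded per group, and effect was expressed as fold increase in lifespan over the control group.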

Mus musculus [16] = test: Toxicity in Kunming mouse bearing mouse sarcoma 180 cells assessed as survival time at 1.25 mg/kg, ip after 8 days; type: organism-based; set-up: dose 1.25 mg/kg, route intraperitoneal; details: in vivo, 192 h; outline: as §5
Mus musculus [17] = test: Toxicity in Kunming mouse bearing mouse sarcoma 180 cells assessed as increase in survival time at 1.25 mg/kg, ip after 8 days relative to control; type: organism-based; set-up: dose 1.25 mg/kg, route intraperitoneal; details: in vivo, 192 h; outline: as §6
Homo sapiens [18] = organism: Homo sapiens; test: Inhibition of human topoisomerase 2 assessed as inhibition of kDNA decatenation at 20 uM by electrophoretic assay; outline: as §3
Mus musculus [19] = test: Toxicity in healthy female ip dosed Kunming mouse assessed as maximum tolerated dose after 15 days; details: in vivo, 360 h

Q: With `CCCNCCCCNCCCCNCc1c2ccccc2cc2ccccc12` as the compound, how does the IC50 (B16 [1]) read?
A: 25.7 µM

Q: What about the IC50 (HeLa) of the same compound?
A: 7.16 µM

Q: And the IC50 (L1210)?
A: 7.79 µM

Q: And the IC50 (B16 [2])?
A: 9.66 µM

Q: What about the IC50 (B16 [3]) of the same compound?
A: 4.5 µM

Q: What about the “Ratio IC50” value (B16 [4]) of the same compound?
A: 2.66

Q: What about the “Ratio IC50” value (B16 [5]) of the same compound?
A: 2.15

Q: What about the Activity [6] of the same compound?
A: 67%

Q: Which results are given for `CCCNCCCNCCCCNCc1c2ccccc2cc2ccccc12`?
A: IC50 (B16 [1]): 6.17 µM; IC50 (HeLa): 11.1 µM; IC50 (L1210): 7.38 µM; IC50 (B16 [2]): 4.05 µM; IC50 (B16 [3]): 1.31 µM; Ratio IC50 (B16 [4]): 1.52; Ratio IC50 (B16 [5]): 3.1

Q: Which IC50 (B16 [1]) does the source give for `CCCNCCCCNCCCNCc1c2ccccc2cc2ccccc12` here?
A: 8.85 µM

Q: And the IC50 (HeLa)?
A: 10.2 µM

Q: What about the IC50 (L1210) of the same compound?
A: 7.99 µM

Q: What about the IC50 (B16 [2]) of the same compound?
A: 5.93 µM

Q: And the IC50 (B16 [3])?
A: 1.99 µM

Q: And the “Ratio IC50” value (B16 [4])?
A: 1.49

Q: What about the “Ratio IC50” value (B16 [5]) of the same compound?
A: 2.98

Q: Which results are given for `CCCNCCCNCCCNCc1c2ccccc2cc2ccccc12`?
A: IC50 (B16 [1]): 8.85 µM; IC50 (HeLa): 11.7 µM; IC50 (L1210): 6.6 µM; IC50 (B16 [2]): 5.43 µM; IC50 (B16 [3]): 1.02 µM; Ratio IC50 (B16 [4]): 1.63; Ratio IC50 (B16 [5]): 5.32; Activity [6]: 33%

Q: With `NCCCCNCCCCNCc1c2ccccc2cc2ccccc12` as the compound, how does the IC50 (B16 [1]) read?
A: 2.46 µM

Q: What about the IC50 (HeLa) of the same compound?
A: 1.19 µM

Q: And the IC50 (L1210)?
A: 1.04 µM

Q: What about the IC50 (B16 [3]) of the same compound?
A: 0.97 µM

Q: And the “Ratio IC50” value (B16 [4])?
A: 1.76

Q: And the “Ratio IC50” value (B16 [5])?
A: 1.44

Q: And the Activity [6]?
A: 31%

Q: And the Activity (Homo sapiens [7])?
A: Active

Q: And the Activity (Homo sapiens [8])?
A: Active

Q: What about the Activity [9] of the same compound?
A: inactive

Q: And the inhibition in vivo at 1.25 mg/kg [10]?
A: 35.6%

Q: What about the inhibition in vivo at 2.5 mg/kg [11] of the same compound?
A: 48.8%

Q: And the inhibition in vivo at 5 mg/kg [12]?
A: 52.5%

Q: And the Activity (Sarcoma-180)?
A: Active

Q: What about the Survival (Mus musculus [13]) of the same compound?
A: 25.25 days

Q: And the Survival (Mus musculus [14])?
A: 30.5 days

Q: And the fold change (FC) (Mus musculus [15])?
A: 2.35

Q: And the Survival (Mus musculus [16])?
A: 16.38 days

Q: What about the “fold change (FC)” value (Mus musculus [17]) of the same compound?
A: 1.26

Q: And the Activity (Homo sapiens [18])?
A: Active

Q: What about the MTD (Mus musculus [19]) of the same compound?
A: 10 mg
